These results are taken from PubChem BioAssay AID624353 (The Scripps Research Institute Molecular Screening Center, 2012).

In this test the target is Insulin-degrading enzyme (Homo sapiens) (UniProt P14735). The experiment in a line: inhibition of recombinant WT IDE Abeta cleavage – biochemical, fluorescence polarization, FAbetaB substrate, round 2, counter-screen for IDE inhibitor project, late-stage follow-up (AID 624353). In a few lines:
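Assay system – recombinant WT IDE · Buffer or medium – HEPES, pH 7.4 · Incubation – reaction at room temperature · Detection – fluorescence polarization, ex 485 nm, em 525 nm · Control set – DMSO-only wells as low control, IDE inhibitor Ii1 as high · Repeats – each compound dose-response run in triplicate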
For orientation: Fluorescence polarisation rises when a labelled molecule tumbles more slowly, as on binding a larger partner.

Activity calls are given as the source filed them.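 How the source made its calls: active means insulin-degrading enzyme inhibitors with IC50 at or below 10 µM; inactive means the rest.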

The IC50 is the concentration that gives 50% inhibition.

Sequence of Insulin-degrading enzyme (Homo sapiens) (P14735 whole entry, looked up): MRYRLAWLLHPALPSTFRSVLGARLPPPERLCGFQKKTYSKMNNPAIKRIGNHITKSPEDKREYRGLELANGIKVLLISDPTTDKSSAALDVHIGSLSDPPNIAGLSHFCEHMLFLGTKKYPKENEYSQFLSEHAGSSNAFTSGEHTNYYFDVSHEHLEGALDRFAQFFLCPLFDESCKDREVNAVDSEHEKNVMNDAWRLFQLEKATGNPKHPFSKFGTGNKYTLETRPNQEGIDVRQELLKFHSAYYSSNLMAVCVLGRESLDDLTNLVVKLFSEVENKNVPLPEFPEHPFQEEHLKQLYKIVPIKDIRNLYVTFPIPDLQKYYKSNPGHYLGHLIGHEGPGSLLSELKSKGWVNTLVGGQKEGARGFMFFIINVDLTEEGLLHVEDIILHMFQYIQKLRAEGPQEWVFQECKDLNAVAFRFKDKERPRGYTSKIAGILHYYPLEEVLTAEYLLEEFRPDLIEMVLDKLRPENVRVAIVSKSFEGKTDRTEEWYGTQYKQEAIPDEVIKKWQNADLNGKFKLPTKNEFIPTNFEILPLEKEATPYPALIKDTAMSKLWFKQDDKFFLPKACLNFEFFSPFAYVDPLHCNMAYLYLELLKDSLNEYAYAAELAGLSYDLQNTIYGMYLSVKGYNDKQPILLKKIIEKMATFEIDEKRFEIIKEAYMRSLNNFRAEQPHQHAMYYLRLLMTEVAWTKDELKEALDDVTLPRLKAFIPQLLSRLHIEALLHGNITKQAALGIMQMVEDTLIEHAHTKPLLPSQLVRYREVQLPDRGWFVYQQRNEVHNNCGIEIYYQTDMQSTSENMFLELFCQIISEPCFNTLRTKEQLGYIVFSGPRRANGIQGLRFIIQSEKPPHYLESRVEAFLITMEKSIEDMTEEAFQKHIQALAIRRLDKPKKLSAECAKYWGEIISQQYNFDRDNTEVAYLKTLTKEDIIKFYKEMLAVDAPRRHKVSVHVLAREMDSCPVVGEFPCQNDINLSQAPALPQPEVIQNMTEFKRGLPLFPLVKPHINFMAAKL

For `O=C(c1ccc(Oc2ccccc2)cc1)N1CCN(C(=O)C2COc3ccccc3O2)CC1` (centres undefined), the IC50 was > 33 µM (inactive).
On to `COc1ccc(C(=O)N2CCN(C(=O)CCc3c[nH]c4ccccc34)CC2)cc1OC`, for which the IC50 is > 33 µM (inactive).
Then `COc1ccc(C(=O)N2CCN(C(=O)C3CC(=O)N(c4ccccc4)C3)CC2)cc1OC` (centres undefined), with > 33 µM (inactive); and `Cc1ccc(-c2nnc(SCc3nc4ccccc4[nH]3)n2Cc2ccco2)cc1`, with > 33 µM (inactive).
Regarding `Cc1nc(COc2ccc(C(=O)N3CCN(C(=O)C4COc5ccccc5O4)CC3)cc2)cs1` (centres undefined), the IC50 was > 33 µM (inactive).
As to `COc1ccc(C(=O)N2CCN(C(=O)COc3ccc(Cl)cc3)CC2)cc1OC`, the IC50 is > 33 µM (inactive).
Then `COc1ccc(C(=O)N2CCN(C(=O)COc3ccc(C)cc3)CC2)cc1OC`, with > 33 µM (inactive); and `O=C(c1ccc2nc(C(F)(F)F)[nH]c2c1)N1CCN(C(=O)C2COc3ccccc3O2)CC1` (centres undefined), with 7 µM.
Then `c1coc(Cn2c(SCc3nc4ccccc4[nH]3)nnc2-c2cnccn2)c1`, with > 33 µM (inactive); and `COc1cc(C(=O)N2CCN(C(=O)C3COc4ccccc4O3)CC2)cc(Cl)c1OC` (centres undefined), with > 33 µM (inactive).
Turning to `c1ccc(-c2nnc(SCc3nc4ccccc4[nH]3)n2Cc2ccco2)nc1`, the IC50 is > 33 µM (inactive).
On to `O=C(c1ccc(Oc2ccc(F)cc2)cc1)N1CCN(C(=O)C2COc3ccccc3O2)CC1` (centres undefined), for which the IC50 is > 33 µM (inactive).
Regarding `O=C(c1ccc(OCC2CCCO2)cc1)N1CCN(C(=O)C2COc3ccccc3O2)CC1` (centres undefined), the IC50 is > 33 µM (inactive).
Then `Cc1ccc(COCc2nnc(SCc3nc4ccccc4[nH]3)n2Cc2ccco2)cc1`, with > 33 µM (inactive); and `c1ccc(-c2nnc(SCc3nc4ccccc4[nH]3)n2Cc2ccco2)cc1`, with > 33 µM (inactive).
Regarding `CCOc1ccc(C(=O)N2CCN(C(=O)C3COc4ccccc4O3)CC2)cc1` (centres undefined), the IC50 is > 33 µM (inactive).
For the compound `COc1ccc(C(=O)N2CCN(C(=O)COc3ccccc3)CC2)cc1OC`, the IC50 is > 33 µM (inactive).
The figure for `c1coc(Cn2c(SCc3nc4ccccc4[nH]3)nnc2-c2ccco2)c1` is > 33 µM (inactive); for `COc1ccc(C(=O)N2CCN(C(=O)C(c3ccccc3)c3ccccc3)CC2)cc1OC` it is > 33 µM (inactive); for `CC(=O)Nc1ccccc1C(=O)N1CCN(C(=O)C2COc3ccccc3O2)CC1` (centres undefined) it is 6 µM.
Turning to `c1coc(Cn2c(SCc3nc4ccccc4[nH]3)nnc2-c2cccs2)c1`, the IC50 was > 33 µM (inactive).
The figure for `COc1cccc(C(=O)N2CCN(C(=O)C3COc4ccccc4O3)CC2)c1` (centres undefined) is 4 µM; for `Clc1ccc(COCc2nnc(SCc3nc4ccccc4[nH]3)n2Cc2ccco2)cc1` it is > 33 µM (inactive).
The figure for `COc1ccc(OCC(=O)N2CCN(C(=O)c3ccc(OC)c(OC)c3)CC2)cc1` is > 33 µM (inactive).
